Results published in the array DNA melting data of Ke et al. (doi:10.1101/2024.01.08.574731).

Key:
[1] = melting temperature; fluorescence melt of hairpins on a sequencing array, two-state fit, raised by 9.35 °C to match UV melts; conditions: sodium 0.088 M
In short: (§1)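 Folding enthalpy and melting temperature were estimated with bootstrapped two-state fits and combined across four replicates by inverse-variance weighting, with fitted temperatures raised by 9.35 °C to match UV melts. The data were Cy3 fluorescence of library hairpins, with annealed Cy3 and quencher oligos, on a sequenced MiSeq flow cell in 50 mM Na-HEPES pH 8.0, 25 mM NaCl, imaged in 2.5 °C steps up to 60 °C and normalised to pre-quench Cy3 and control constructs.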

[2] = folding enthalpy; higher = less favourable; fluorescence melt of hairpins on a sequencing array, two-state fit; conditions: sodium 0.088 M
In short: as §1

| Sequence | Tm [1] [°C] | folding enthalpy [2] [kcal/mol] |
| --- | --- | --- |
| GATCCCCGTAGGGATC ((((((....)))))) | 61.9 | -20.6 |
| GATCATATGATGATC ((((((...)))))) | 48.1 | -31.3 |
| GCGACCGCGAAAGCGCGC (((..(((....)))))) | 56.1 | -15.4 |
| GACGGGGGAAACCCCATC ((.((((....)))).)) | 37 | -14.7 |
| CGGGCGGAAACGCAGCCG ((((((....)))..))) | 50.2 | -19.5 |
| GAAGAGCGAAAGCTTTC (((.(((....)))))) | 31.1 | -12.2 |
| GATCACGGATGTGATC ((((((....)))))) | 67.5 | -37.1 |
| GTAACCGGAAACGATTAC ((((.((....)).)))) | 36.4 | -25.3 |
| GCGGACACCCGC ((((....)))) | 53.5 | -20.9 |
| GTGATCCGAAAGGAACAC (((.(((....))).))) | 53.6 | -27.5 |
| GCGTAACGACGC ((((....)))) | 51.4 | -21.9 |
| GATGAGGGAAACCTTGTC ((..(((....)))..)) | 28.1 | -15.3 |
| GCTGTCGGAAACGGTAGC (((..((....))..))) | 41.8 | -28.9 |
| GGACTGTCGAAAGACTCC (((..(((....)))))) | 21.5 | -5.54 |
| GATCTCCGGAGAGATC ((((((....)))))) | 52.7 | -39.4 |
| GCAATGGGAAACCATTGC (((((((....))))))) | 66.2 | -39.2 |
| GATCCAGGAAACTGGACC (.(((((....))))).) | 39.1 | -15.9 |
| GGTCCCGGAAACAGGACC (((((.(....).))))) | 49.7 | -28.6 |
| GATCGTCTGGACGATC ((((((....)))))) | 57.5 | -42.6 |
| GTGATAGGAAACCATCAC (((((.(....).))))) | 39.3 | -34.9 |
| GCACTGAAAAGTGC (((((....))))) | 61 | -35.1 |
| GATCAAGACGTTGATC ((((((....)))))) | 48.2 | -34 |
| GCGCATTCGAAAGAACGC (((..(((....)))))) | 41.4 | -18.8 |
| GTCTAAGCGAAAGCTGAC (((..(((....)))))) | 43.1 | -17.2 |

| Sequence | Tm [1] [°C] | folding enthalpy [2] [kcal/mol] |
| --- | --- | --- |
| GATCACGTAAGTGATC ((((((....)))))) | 69.3 | -30.8 |
| GGATCAGGAAACTGATTC (.(((((....))))).) | 44.4 | -31.1 |
| GCGCGAGGAAACTCGTGC ((.((((....)))).)) | 62.9 | -42.3 |
| CGTTTACGGAAACGTACG (((..(((....)))))) | 40.1 | -19.2 |
| GAGGGTGGAAACGCCCTC (((((.(....).))))) | 57.6 | -44.3 |
| GGTGTAACGAAAGTTACC (((..(((....)))))) | 42.9 | -14.3 |
| GATCTTACAAAAGATC ((((((....)))))) | 39.6 | -26.4 |
| GCCAACGAAAGTTTTGGC ((((((....)))..))) | 44.6 | -23.2 |
| GAACGTGAAAACGTTC ((((((....)))))) | 58.1 | -34 |
| GATCAAAAGTTTGATC ((((((....)))))) | 42.4 | -27.7 |
| GGTGTGGGAAACCATGCC ((..(((....)))..)) | 45.5 | -30.7 |
| GCGAGTGCTCGC ((((....)))) | 52 | -26.2 |
| GAAAAGCCGAAAGGCTTC (((..(((....)))))) | 36.8 | -7.3 |
| GTTTTGGGAAACCGAAAC ((((.((....)).)))) | 45.7 | -38.3 |
| GACTGCGAAAGCACCGTC ((((((....)))..))) | 37.6 | -10.7 |
| GATCCTGATAAGGATC ((((((....)))))) | 64.4 | -37 |
| GATCCAGTGGTGGATC ((((((....)))))) | 50.4 | -34.6 |
| GATCGTTCACACGATC ((((((....)))))) | 54.5 | -40.3 |
| GCTACCGAAAGGTCGAGC ((((((....)))..))) | 37 | -16.3 |
| GATCTAGAGCTAGATC ((((((....)))))) | 39.4 | -29.4 |
| GTATCGAAAGATAC (((((....))))) | 52.7 | -25.1 |
| GAGCTTGGAAACAAGCTC (((((((....))))))) | 67.8 | -35.1 |
| GATCCATATATGGATC ((((((....)))))) | 55 | -44.1 |
| GATCAGGTTACTGATC ((((((....)))))) | 57.6 | -38.2 |

| Sequence | Tm [1] [°C] | folding enthalpy [2] [kcal/mol] |
| --- | --- | --- |
| GCAGCGGGAAACCGCCGC ((.((((....)))).)) | 55.2 | -18.6 |
| GCGAACATCGC ((((...)))) | 45.6 | -17.1 |
| GCGGCGTCGAAAGACCGC (((..(((....)))))) | 54.6 | -27.5 |
| GCAAAGCGAAAGCTTAGC ((.((((....)))).)) | 57.2 | -19 |
| GTGGTTGGAAACAATCGC (.(.(((....))).).) | 35 | -23.3 |
| GCACCCGGAAACGAGTGC ((((.((....)).)))) | 51.6 | -48.8 |
| GGTCCCGAAAGGGGAACC ((((((....)))..))) | 48.5 | -17.2 |
| GAAGCGGAAACGCTTC ((((((....)))))) | 67.6 | -33.6 |
| GAAACCGAAAGGTGGTTC ((((((....)))..))) | 32.3 | -11.8 |
| GGGACCACGAAAGTGCCC (((..(((....)))))) | 40 | -15.7 |
| GATCCTAGGGAGGATC ((((((....)))))) | 51.8 | -29.6 |
| GCTAACGAAAGTTGTAGC ((((((....)))..))) | 38.3 | -20.6 |
| GGACCTGGAAACAAGTCC ((((.((....)).)))) | 38.7 | -23.5 |
| GCATTCGAAAGAAGGTGC ((((((....)))..))) | 36.7 | -22.2 |
| CGTACGGAAACGTAAACG ((((((....)))..))) | 37.2 | -17.3 |
| GATCAAGGAAACTTGATC (((((((....))))))) | 54 | -46.6 |
| GTCTTCGCGAAAGCGGAC (((..(((....)))))) | 30.4 | -10.6 |
| GATGTCGAAAGACATC ((((((....)))))) | 66.3 | -36.3 |
| GCCAATACGAAAGTAGGC (((..(((....)))))) | 44.2 | -25.6 |
| GCCCACGGAAACGCGAGC ((.(.((....)).).)) | 28 | -14.7 |
| GCACTGCGAAAGCGGGGC ((.(.((....)).).)) | 67.2 | -33.5 |
| GATCATTAGCATGATC ((((((....)))))) | 44.2 | -32.6 |
| GTGCGCGAAAGCGACCAC ((((((....)))..))) | 43.8 | -10.4 |
| GATTTGCGAAAGCAATC (((.(((....)))))) | 40.3 | -12.6 |

| Sequence | Tm [1] [°C] | folding enthalpy [2] [kcal/mol] |
| --- | --- | --- |
| GATCTGACGCAGATC ((((((...)))))) | 47.3 | -29.5 |
| GAAAGTGGAAACGCTTTC (((((.(....).))))) | 44.2 | -27.6 |
| GCCAAGGGAAACTTTGGC (((((.(....).))))) | 48.6 | -30.1 |
| GATCGTCATTACGATC ((((((....)))))) | 54.8 | -38.5 |
| GGAGCCGAAAGGCTTCC ((((((....))).))) | 60.3 | -14.6 |
| GATCCAAGCTTGGATC ((((((....)))))) | 54.8 | -54.6 |
| AGTACGAAAGTACT (((((....))))) | 54.1 | -21.4 |
| GATTAGCGAAAGCTTATC (((.(((....))).))) | 39.1 | -20.5 |
| GATCGTATGTACGATC ((((((....)))))) | 56.8 | -37.7 |
| GATCAGAAATCTGATC ((((((....)))))) | 46 | -35.2 |
| GTATGTCGAAAGACGTAC (((.(((....))).))) | 52.8 | -24.8 |
| GATCGGCAAGCCGATC ((((((....)))))) | 67 | -30.5 |
| CGCGCGGAAACGCTTGCG ((((((....)))..))) | 49.4 | -21.5 |
| GGTCGAGGAAACTCGGTC (..((((....))))..) | 38.4 | -16.2 |
| GTGGTGAAAACCAC (((((....))))) | 58 | -27.3 |
| GGGTCCGAAAGGAGCCCC ((((((....)))..))) | 66.4 | -11 |
| GATCAGGTTCTGATC ((((((...)))))) | 50.5 | -34.1 |
| GTTGTCGGAAACGATGAC ((..(((....)))..)) | 40.4 | -16 |
| GTGTGGCGAAAGCCTCAC (((.(((....))).))) | 58.9 | -29.7 |
| GTGTTGACGAAAGTCCAC (((..(((....)))))) | 41.6 | -19.6 |
| GATCTTACGTAAGATC ((((((....)))))) | 48.3 | -63 |
